Assay results published in ChEMBL document CHEMBL1129609, “Synthesis and antiviral activity evaluation of some new aminoadamantane derivatives. 2” (1996).
In brackets after ≈: the same amount, converted by molar mass.

Legend:
[1] = tested on: CCRF-CEM; test: Antiviral activity of compound was tested against viability virus infected CEM cell lines.; assay type: functional; conditions: Homo sapiens
[2] = tested on: Human immunodeficiency virus 2; test: Antiviral activity against HIV-2 virus infected CEM cell lines.; assay type: functional, CCRF-CEM
[3] = tested on: Human alphaherpesvirus 1; test: Antiviral activity against HSV-1 virus infected HEF cell lines.; assay type: functional
Summary of the method: (§1)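 Human embryonic fibroblasts, from embryonic lung or embryonic skin-muscle, infected with the virus. Endpoint is the minimum inhibitory concentration that reduces virus-induced cytopathicity by 50%. Values are averages of at least two separate experiments.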

[4] = tested on: Human alphaherpesvirus 2; test: Antiviral activity against HSV-2 virus infected HEF cell lines.; assay type: functional; summary of the method: as §1
[5] = tested on: Human alphaherpesvirus 1; test: Antiviral activity against TK-HSV-1 virus infected HEF cell lines.; assay type: functional; summary of the method: as §1
[6] = tested on: HEF; test: Antiviral activity of compound was tested against morphology virus infected HEF cell lines.; assay type: functional; conditions: Homo sapiens
[7] = tested on: HEF; test: Antiviral activity of compound was tested against vaccinia virus infected HEF cell lines.; assay type: functional; conditions: Homo sapiens; summary of the method: as §1
[8] = tested on: HEL; test: Antiviral activity of compound was tested against proliferation virus infected HEL cell lines.; assay type: functional; conditions: Homo sapiens
[9] = tested on: HeLa; test: Antiviral activity of compound was tested against morphology virus infected HeLa cell lines.; assay type: functional; conditions: Homo sapiens
[10] = tested on: HeLa; test: Antiviral activity of compound was tested against polio-1 virus infected HeLa cell lines.; assay type: functional; conditions: Homo sapiens
Summary of the method: (§2)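 Vero (African green monkey kidney), HeLa (human epithelial) or HEL (human embryonic lung) cell monolayers infected with the virus. Readout is the minimum inhibitory concentration that reduces virus-induced cytopathicity by 50%. Values are averages of at least two separate experiments.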

[11] = tested on: HeLa; test: Antiviral activity of compound was tested against stomatitis virus infected HeLa cell lines.; assay type: functional; conditions: Homo sapiens; summary of the method: as §2
[12] = tested on: HEL; test: Antiviral activity of compound was tested against HCMV virus infected HEL cell lines.; assay type: functional; conditions: Homo sapiens; summary of the method: as §2
[13] = tested on: HEL; test: Antiviral activity of compound was tested against TK+VZV virus infected HEL cell lines.; assay type: functional; conditions: Homo sapiens; summary of the method: as §2
[14] = tested on: HEL; test: Antiviral activity of compound was tested against TK-VZV virus infected HEL cell lines.; assay type: functional; conditions: Homo sapiens; summary of the method: as §2
[15] = tested on: HeLa; test: Antiviral activity of compound was tested against Coxsackie B4 virus infected HeLa cell lines.; assay type: functional; conditions: Homo sapiens; summary of the method: as §2
[16] = tested on: MDCK; test: Antiviral activity tested against influenza A,H1N1 virus infected MDCK cell lines.; assay type: functional; conditions: Canis lupus familiaris
[17] = tested on: MDCK; test: Antiviral activity of compound was tested against influenza A,H3N2 virus infected MDCK cell lines.; assay type: functional; conditions: Canis lupus familiaris
[18] = tested on: MDCK; test: Antiviral activity of compound was tested against influenza […] virus infected MDCK cell lines; assay type: functional; conditions: Canis lupus familiaris
[19] = tested on: MDCK; test: Antiviral activity of compound was tested against morphology virus infected MDCK cell lines.; assay type: functional; conditions: Canis lupus familiaris
[20] = tested on: Vero; test: Antiviral activity of compound was tested against sindbis virus infected vero cell lines.; assay type: functional; conditions: Chlorocebus sabaeus; summary of the method: as §2
[21] = tested on: Vero; test: Antiviral activity of compound were tested against semliki forest virus infected vero cell lines.; assay type: functional; conditions: Chlorocebus sabaeus; summary of the method: as §2
[22] = tested on: Vero; test: Antiviral activity of compound was tested against Coxsackie B4 virus infected vero cell lines.; assay type: functional; conditions: Chlorocebus sabaeus; summary of the method: as §2
[23] = tested on: Human respirovirus 3; test: Antiviral activity against parainfluenza 3 virus infected Vero cell lines.; assay type: functional; summary of the method: as §2
[24] = tested on: Vero; test: Antiviral activity of compound was tested against reo1 virus infected vero cell lines.; assay type: functional; conditions: Chlorocebus sabaeus; summary of the method: as §2
[25] = Antiviral activity against influenza A,H2N2 virus infected MDCK cell lines.; assay type: functional
[26] = tested on: Vero; test: Antiviral activity of compound was tested against morphology virus infected Vero cell lines.; assay type: functional; conditions: Chlorocebus sabaeus
[27] = tested on: CCRF-CEM; test: Antiviral activity of compound was tested against HIV-1 virus infected CEM cell lines.; assay type: functional; conditions: Homo sapiens
[28] = tested on: HEF; test: Antiviral activity of compound was tested against vesicular virus infected HEF cell lines.; assay type: functional; conditions: Homo sapiens; summary of the method: as §1

Which results are given for `CN(C)CC1CCCN1C12CC3CC(CC(C3)C1)C2` (stereo not drawn)?
MIC50 [1]: > 200 µg/mL; MIC50 [2]: > 200 µg/mL; MIC50 [3]: > 200 µg/mL; MIC50 [4]: > 200 µg/mL; MIC50 [5]: > 200 µg/mL; MIC50 [6]: > 400 µg/mL; MIC50 [7]: > 200 µg/mL; MIC50 [8]: > 50 µg/mL; MIC50 [9]: > 400 µg/mL; MIC50 [10]: > 400 µg/mL; MIC50 [11]: > 400 µg/mL; MIC50 [12]: > 50 µg/mL; MIC50 [13]: > 50 µg/mL; MIC50 [14]: > 50 µg/mL; MIC50 [15]: > 400 µg/mL; MIC50 [16]: > 70 µg/mL; MIC50 [17]: 73 µg/mL (≈ 278 µM); MIC50 [18]: 60 µg/mL (≈ 229 µM); MIC50 [19]: > 250 µg/mL; MIC50 [20]: > 400 µg/mL; MIC50 [21]: > 400 µg/mL; MIC50 [22]: > 400 µg/mL; MIC50 [23]: > 400 µg/mL; MIC50 [24]: > 400 µg/mL; MIC50 [25]: 32.5 µg/mL (≈ 124 µM); MIC50 [26]: > 400 µg/mL; MIC50 [27]: 115 µg/mL (≈ 438 µM); MIC50 [28]: > 200 µg/mL
